Activity calls are given as the source filed them.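 How the source made its calls, unless noted: active means potentiation averaged over duplicate wells exceeding buffer-only control mean by more than 3 SD; inactive means the rest.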
Assays:
[1] = nonspecific flux increase, KCNQ1-free cells – parental CHO cells, counter-screen for KCNQ1 potentiator project (AID 493006;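 active means duplicate-averaged activation above buffer control mean plus 5 SD of those controls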;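 on activation: fluorescence ratio of max minus min over baseline after K+ and Tl+ depolarization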); conditions: parental CHO-K1 cells, FluxOR thallium flux, at 10 µM; active compounds read high
Procedure, shortened: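 Material: parental CHO-K1 cells, FluxOR dye-loaded; Also added: Potassium/thallium depolarization pulse; Schedule: overnight 37 °C plating, 90 min dye, 20 min dark compound; Signal: kinetic FluxOR fluorescence, 10 s baseline, 110 s after stimulus.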

[2] = molecular target: Potassium voltage-gated channel subfamily KQT member 1 (Homo sapiens) (UniProt P51787); assay: enhancement of KCNQ1 channel thallium flux – FluxOR thallium flux, CHO cells, duplicates, confirmation (AID 493007); conditions: KCNQ1 cell line, FluxOR thallium flux fluorescence, at 10 µM; active compounds read high, % of reference activator effect, buffer zero;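 on outcome: cells depolarized by a potassium plus thallium sulfate stimulus after compound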
Procedure, shortened: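 System: KCNQ1-expressing CHO cell line; technique: kinetic thallium influx fluorescence with FluxOR dye, 10 s baseline, 110 s post-stimulus; timing: dye 90 min then compound 20 min, both at room temperature; controls: buffer-only wells as 0% and R-L3 activator as 100%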

[3] = molecular target: Potassium voltage-gated channel subfamily KQT member 2 (Rattus norvegicus) (UniProt O88943); assay: KCNQ2 thallium flux enhancement – KCNQ2-CHO-K1 cells, selectivity assay for KCNQ1 potentiator project (AID 493009;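 active means mean duplicate potentiation above the buffer control mean plus 5 SD of buffer wells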;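 further: assay conditions were tuned for KCNQ1 rather than KCNQ2 modulators; signal is max minus min fluorescence divided by baseline after thallium stimulus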); conditions: FluxOR thallium flux fluorescence, at 10 µM; active compounds read high, scaled: buffer 0, activator control 100
[4] = molecular target: Potassium voltage-gated channel subfamily KQT member 1 (Homo sapiens) (UniProt P51787); assay: KCNQ1 activators by electrophysiology – IonWorks patch clamp, KCNQ1-CHO cells, orthogonal assay for KCNQ1 potentiator project, confirmation (AID 493184;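 active means current rise at least 3 SD above the untreated control mean in each of two repeat wells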;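 on current potentiation: percent change of the same well's current before compound addition so 0% = no change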); conditions: automated patch clamp current, at 10 µM; active compounds read high
Procedure, shortened: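 Test system: KCNQ1-expressing CHO cells. Medium: pH 7.4 external bath. Probe or stimulus: voltage step from -90 mV holding to +40 mV, 2,000 ms. Compound: 10 µM final, single point. Detection: automated perforated-patch electrophysiology. Read-out: percent current increase versus pre-compound level. Repeats: two replicates.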

Sequence of Potassium voltage-gated channel subfamily KQT member 2 (Rattus norvegicus) (O88943 whole entry, looked up): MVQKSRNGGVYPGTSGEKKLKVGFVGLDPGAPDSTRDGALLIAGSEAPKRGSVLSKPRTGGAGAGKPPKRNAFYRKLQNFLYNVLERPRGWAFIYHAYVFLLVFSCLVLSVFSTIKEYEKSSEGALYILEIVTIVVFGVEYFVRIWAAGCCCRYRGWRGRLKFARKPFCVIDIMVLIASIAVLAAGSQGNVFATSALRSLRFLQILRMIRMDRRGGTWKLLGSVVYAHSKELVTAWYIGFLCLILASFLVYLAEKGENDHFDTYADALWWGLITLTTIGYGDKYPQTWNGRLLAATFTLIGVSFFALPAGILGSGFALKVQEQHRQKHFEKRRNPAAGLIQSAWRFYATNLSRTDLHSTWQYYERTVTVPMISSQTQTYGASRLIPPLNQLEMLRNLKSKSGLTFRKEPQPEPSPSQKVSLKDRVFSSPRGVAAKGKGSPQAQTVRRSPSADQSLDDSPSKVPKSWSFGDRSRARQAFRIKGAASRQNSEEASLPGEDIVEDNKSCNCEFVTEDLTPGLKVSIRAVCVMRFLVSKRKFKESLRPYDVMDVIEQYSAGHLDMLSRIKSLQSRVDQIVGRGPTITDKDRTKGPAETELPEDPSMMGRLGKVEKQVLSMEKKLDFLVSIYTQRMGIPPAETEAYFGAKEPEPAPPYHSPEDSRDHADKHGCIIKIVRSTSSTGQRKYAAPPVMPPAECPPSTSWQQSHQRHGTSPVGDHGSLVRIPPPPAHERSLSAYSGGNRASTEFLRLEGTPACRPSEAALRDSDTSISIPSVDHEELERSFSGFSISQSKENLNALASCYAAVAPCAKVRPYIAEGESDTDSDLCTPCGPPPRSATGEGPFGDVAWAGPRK
Sequence of Potassium voltage-gated channel subfamily KQT member 1 (Homo sapiens) (P51787 whole entry, looked up): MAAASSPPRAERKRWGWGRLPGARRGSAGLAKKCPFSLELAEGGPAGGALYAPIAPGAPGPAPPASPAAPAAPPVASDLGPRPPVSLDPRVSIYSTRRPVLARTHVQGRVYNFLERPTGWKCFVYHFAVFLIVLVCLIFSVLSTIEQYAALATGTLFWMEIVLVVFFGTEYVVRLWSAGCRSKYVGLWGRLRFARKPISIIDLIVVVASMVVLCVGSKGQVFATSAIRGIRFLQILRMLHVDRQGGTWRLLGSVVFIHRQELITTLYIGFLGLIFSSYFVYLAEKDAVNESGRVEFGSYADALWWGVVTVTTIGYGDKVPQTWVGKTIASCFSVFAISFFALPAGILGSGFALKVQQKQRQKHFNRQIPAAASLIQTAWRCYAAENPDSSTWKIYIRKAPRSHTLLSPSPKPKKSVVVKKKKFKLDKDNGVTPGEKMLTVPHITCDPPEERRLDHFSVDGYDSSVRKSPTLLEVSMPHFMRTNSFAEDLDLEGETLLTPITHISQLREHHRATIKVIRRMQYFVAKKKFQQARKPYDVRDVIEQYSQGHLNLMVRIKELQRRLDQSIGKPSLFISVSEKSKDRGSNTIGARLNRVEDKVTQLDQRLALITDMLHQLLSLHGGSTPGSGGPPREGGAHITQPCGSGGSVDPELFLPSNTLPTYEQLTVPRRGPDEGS

| Structure (SMILES) | outcome [1] | outcome [2] | outcome [3] | outcome [4] | activation [1] | potentiation [2] | potentiation [3] | current potentiation [4] |
| --- | --- | --- | --- | --- | --- | --- | --- | --- |
| COc1ccc(CN2C(=O)C(C)S/C2=N/N=C/c2ccco2)cc1 (stereo not given) | inactive | inactive | inactive | inactive | – | – | – | – |
| CCN1c2ccccc2-c2nc3ccccc3n2C1c1cccnc1 (stereo not given) | inactive | inactive | inactive | inactive | – | – | – | – |
| S=c1sc2c(Cl)ncnc2n1-c1ccccc1 | – | – | – | inactive | 302% (active) | 146% (active) | 364% (active) | – |
| CN(C)c1ccc(C(=O)Nc2nnc(C3=COCCO3)o2)cc1 | inactive | inactive | inactive | inactive | – | – | – | – |
| CCOc1ccc(CN(CCC#N)C(=S)NC(=O)c2ccccc2)cc1 | – | – | – | inactive | 149% (active) | 47% (active) | 216% (active) | – |
| COc1ccccc1CNCc1cccc(Oc2ccccc2)c1 | inactive | inactive | inactive | inactive | – | – | – | – |
| COC(=O)c1cnn(-c2ccc(Cl)cc2)c1/C=N/NC(N)=S | inactive | inactive | inactive | inactive | – | – | – | – |
| CCCOc1ccc(-c2c(=O)n(O)c3ccccc3[n+]2[O-])cc1 | – | inactive | – | inactive | 237% (active) | – | 243% (active) | – |
| CCc1ccc2[nH]c(O)c(N=Nc3nc(-c4ccccc4)cs3)c2c1 | – | – | – | inactive | 186% (active) | 178% (active) | 282% (active) | – |
| O=C(NC(=S)Nc1ccccc1N1CCCC1)c1cccc(F)c1 | inactive | – | – | inactive | – | 37% (active) | 144% (active) | – |
| CC(C)C(=O)Nc1c(O)c2ccccc2[nH]c1=O | inactive | inactive | inactive | inactive | – | – | – | – |
| CCn1c(=S)[nH]c2sc3c(c2c1=O)CCCC3 | – | – | – | inactive | 338% (active) | 149% (active) | 383% (active) | – |
| CCOC(=O)c1c(NS(C)(=O)=O)sc2c1CCC(C)C2 (stereo not given) | – | – | – | inactive | 173% (active) | 24.5% (active) | 190% (active) | – |
| CCCCOC(=S)NC(=O)c1sc2ccccc2c1Cl | – | – | – | inactive | 448% (active) | 206% (active) | 365% (active) | – |
| O=c1c2cc(Br)ccc2nc(-c2ccc([N+](=O)[O-])cc2)n1O | – | – | – | inactive | 346% (active) | 147% (active) | 410% (active) | – |
| Cc1ccc(C(C(=O)NC2CCCCC2)N(Cc2cccnc2)C(=O)C2COc3ccccc3O2)o1 (stereo not given) | inactive | inactive | inactive | inactive | – | – | – | – |
| CCCCn1c(SCC(=O)/C(C#N)=C(\C)N)nc2ccccc2c1=O | inactive | inactive | inactive | inactive | – | – | – | – |
| C=CCn1c(=S)[nH]c2scc(-c3ccc(C)o3)c2c1=O | – | – | – | inactive | 550% (active) | 276% (active) | 580% (active) | – |
| CC(C)(C)NCC(O)COc1ccccc1C(C)(C)C (stereo not given) | inactive | inactive | inactive | inactive | – | – | – | – |
| N#CCn1c(CCl)nc2ccccc2c1=O | inactive | inactive | inactive | inactive | – | – | – | – |

| Structure (SMILES) | outcome [1] | outcome [2] | outcome [3] | outcome [4] | activation [1] | potentiation [2] | potentiation [3] | current potentiation [4] |
| --- | --- | --- | --- | --- | --- | --- | --- | --- |
| COc1cccc(CN(C)C(=O)c2cc(COc3ccc4ncccc4c3)on2)c1 | inactive | inactive | inactive | inactive | – | – | – | – |
| Cc1ccccc1-n1c(C)cc(/C=N/NC(=O)c2ccncc2)c1C | inactive | – | – | inactive | – | 25% (active) | 165% (active) | – |
| O=C(CSc1nc2cc(Cl)ccc2s1)c1cc2ccccc2o1 | inactive | inactive | inactive | inactive | – | – | – | – |
| COc1ccccc1NC(=O)CCN1CCN(c2ccc(Cl)cc2)CC1 | inactive | inactive | inactive | inactive | – | – | – | – |
| CC1CCc2sc(-c3n[nH]c(=S)o3)cc2C1 (stereo not given) | – | – | – | inactive | 207% (active) | 30% (active) | 179% (active) | – |
| COc1cccc(OC)c1OCCOCCN1CCN(C)CC1 | inactive | inactive | inactive | inactive | – | – | – | – |
| CCC1(c2ccccc2)NC(=S)N(c2ccc(C)cc2)N1 (stereo not given) | – | – | – | inactive | 392% (active) | 198% (active) | 522% (active) | – |
| CCOC(=O)c1cccc(NC(=O)CCc2ccccc2)c1 | inactive | inactive | inactive | inactive | – | – | – | – |
| O=C(NNc1nc2c(F)cccc2s1)c1cc(=O)c2ccccc2o1 | inactive | inactive | inactive | inactive | – | – | – | – |
| Cc1cc(N2CCN(C)CC2)nc2ccc(NC(=S)NCCCN3CCc4ccccc4C3)cc12 | inactive | inactive | inactive | inactive | – | – | – | – |
| COc1ccc(Cl)cc1N(C)C(=O)CCNC(=O)Cn1cnc2ccccc2c1=O | inactive | – | – | inactive | – | 22.5% (active) | 157% (active) | – |
| COc1cccc(C(=O)NC(=S)N2c3ccccc3CC2C)c1OC (stereo not given) | inactive | inactive | inactive | inactive | – | – | – | – |
| COc1ccc(-n2c(NCCN(C)C)nc3sc4c(c3c2=O)CCCCC4)cc1 | inactive | inactive | inactive | inactive | – | – | – | – |
| C/C(=N\NC(=S)Nc1cccc(C)c1)c1cc2ccccc2o1 | – | – | – | inactive | 159% (active) | 60% (active) | 172% (active) | – |
| CCc1cc2c(=O)[nH]c(-c3ccccn3)nc2s1 | inactive | – | – | inactive | – | 26% (active) | 226% (active) | – |
| OC(c1ccccc1)c1cccnc1 (stereo not given) | – | – | – | inactive | 146% (active) | 22% (active) | 155% (active) | – |
| CCOC(=O)c1sc2ncnc(NCc3ccco3)c2c1C | – | – | – | inactive | 332% (active) | 152% (active) | 358% (active) | – |
| O=C(NCCN1CCOCC1)[C@H](Cc1ccccc1)N1C(=O)c2ccccc2C1=O | inactive | – | – | inactive | – | 26% (active) | 155% (active) | – |
| Cc1ccc(N2C(=O)N3[C@H](c4ccc(F)cc4)[C@@H]4C(=O)N(C5CCCCC5)C(=O)[C@@H]4[C@]3(Cc3ccccc3)C2=O)cc1 | inactive | inactive | inactive | inactive | – | – | – | – |
| O=P(CCCCCCCCCP(=O)(c1ccccc1)c1ccccc1)(c1ccccc1)c1ccccc1 | – | – | – | inactive | 256% (active) | 96.5% (active) | 327% (active) | – |

| Structure (SMILES) | outcome [1] | outcome [2] | outcome [3] | outcome [4] | activation [1] | potentiation [2] | potentiation [3] | current potentiation [4] |
| --- | --- | --- | --- | --- | --- | --- | --- | --- |
| CCCn1c(NC(=O)CN2C(=O)NC3(CCCC3)C2=O)nc2ccccc21 | inactive | inactive | inactive | inactive | – | – | – | – |
| S=c1nc(-c2ccc(Br)cc2)oc2c1CCCC2 | inactive | – | inactive | inactive | – | 37% (active) | – | – |
| CCOc1ccccc1NC(=O)C1CCCN(S(=O)(=O)c2ccccc2)C1 (stereo not given) | inactive | inactive | inactive | inactive | – | – | – | – |
| CCCc1cc(=O)[nH]c(SCC(=O)NC(=O)c2ccccc2)n1 | inactive | inactive | inactive | inactive | – | – | – | – |
| Cc1ccc(C(=O)Nc2nc(-c3ccccc3)c(-c3ccccc3)o2)cc1 | – | – | – | inactive | 201% (active) | 92.5% (active) | 248% (active) | – |
| Cc1cc(C)c(NC(=O)CN2C(=O)NC3(CCCc4ccccc43)C2=O)c(Cl)c1 (stereo not given) | inactive | inactive | inactive | inactive | – | – | – | – |
| CCC1(c2ccccc2)NC(=O)N(CC(=O)Nc2ccccc2C(=O)N2CCCCC2)C1=O (stereo not given) | inactive | inactive | inactive | inactive | – | – | – | – |
| CCOC(=O)CSc1nc2ccccc2n2c(C)nnc12 | inactive | inactive | inactive | inactive | – | – | – | – |
| O=C(N/N=C/c1ccc(Sc2ccccn2)o1)c1cc2ccccc2cc1O | – | – | – | inactive | 213% (active) | 70% (active) | 277% (active) | – |
| CNc1ccccc1C(=O)OC(C)C(=O)Nc1ccc(Cl)cn1 (stereo not given) | inactive | inactive | inactive | inactive | – | – | – | – |
| CN(C)S(=O)(=O)c1ccc(Cl)c(NC(=O)CN2CCCCCC2)c1 | inactive | inactive | inactive | inactive | – | – | – | – |
| CC(C)NC(=O)C1CCN(c2ccc(S(=O)(=O)N3CCOCC3)cc2Cl)CC1 | inactive | inactive | inactive | inactive | – | – | – | – |
| COC(=O)c1sc(-c2ccc(C(C)(C)C)cc2)cc1NC(=O)/C=C/C(=O)O | – | – | – | – | 427% (active) | 130% (active) | 320% (active) | 20.6% (active) |
| CCCCn1c(NS(=O)(=O)c2ccc(C)cc2)c(S(=O)(=O)c2ccccc2)c2nc3ccccc3nc21 | inactive | inactive | inactive | inactive | – | – | – | – |
| COCCCn1c(=S)[nH]c2c(sc3ccccc32)c1=O | – | – | – | inactive | 176% (active) | 69.5% (active) | 160% (active) | – |
| S=c1nc(Cc2ccc(Cl)cc2)[nH]c2ccccc12 | – | – | – | inactive | 372% (active) | 148% (active) | 350% (active) | – |
| O=C(NC(=S)Nc1ccccc1Cl)c1csnn1 | – | – | – | inactive | 450% (active) | 174% (active) | 510% (active) | – |
| CC(C)CSC1=NSC2=NC(=O)/C(=C\c3cccs3)C(=N)N12 | inactive | inactive | inactive | inactive | – | – | – | – |
| O=C1NC(=S)S/C1=C\c1ccc2ccccc2c1 | – | – | – | inactive | 234% (active) | 82% (active) | 218% (active) | – |
| CC1CN(S(=O)(=O)c2ccc(Cl)c(C(F)(F)F)c2)CC(C)O1 (stereo not given) | inactive | inactive | inactive | inactive | – | – | – | – |

— PubChem BioAssay
